Test results reported in ChEMBL document CHEMBL4219235, “Novel fatty acid chain modified GLP-1 derivatives with prolonged in vivo glucose-lowering ability and balanced glucoregulatory activity” (Bioorg Med Chem, 2018).

Columns and labels:
[1] = target: Albumin (Homo sapiens, UniProt P02768); test: Binding affinity to human serum albumin after 3 hrs by LC-MS/MS analysis; set-up: concentration or dose not given beside the values
Summary of the method: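 HSA was coupled to NHS-activated Sepharose (6–7 mg HSA/mL wet resin); an inactivated albumin-free resin served as control. Peptide (100 µg/mL in PBS) was incubated with each resin for 3 h at 25 °C. After centrifugation, unbound peptide in the supernatant was quantified by LC-MS/MS.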

[2] = target: Glucagon-like peptide 1 receptor (Homo sapiens, UniProt P43220); test: Agonist activity at recombinant human GLP1 receptor expressed in HEK293 cells assessed as cAMP accumulation by TR-FRET assay; format: functional, cell-based
Chain of Glucagon-like peptide 1 receptor (P43220 whole entry): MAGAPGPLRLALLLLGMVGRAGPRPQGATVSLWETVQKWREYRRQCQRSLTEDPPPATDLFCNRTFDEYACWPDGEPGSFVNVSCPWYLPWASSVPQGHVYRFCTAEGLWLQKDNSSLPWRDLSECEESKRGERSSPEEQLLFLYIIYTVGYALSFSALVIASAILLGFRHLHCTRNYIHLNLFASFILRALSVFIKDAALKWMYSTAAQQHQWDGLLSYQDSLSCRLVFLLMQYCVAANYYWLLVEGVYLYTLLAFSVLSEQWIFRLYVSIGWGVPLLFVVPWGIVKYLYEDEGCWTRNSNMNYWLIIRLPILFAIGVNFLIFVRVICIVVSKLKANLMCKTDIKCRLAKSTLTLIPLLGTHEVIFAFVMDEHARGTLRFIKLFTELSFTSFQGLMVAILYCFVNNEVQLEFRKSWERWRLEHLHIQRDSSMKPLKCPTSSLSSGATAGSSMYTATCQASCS

Chain of Albumin (P02768 whole entry): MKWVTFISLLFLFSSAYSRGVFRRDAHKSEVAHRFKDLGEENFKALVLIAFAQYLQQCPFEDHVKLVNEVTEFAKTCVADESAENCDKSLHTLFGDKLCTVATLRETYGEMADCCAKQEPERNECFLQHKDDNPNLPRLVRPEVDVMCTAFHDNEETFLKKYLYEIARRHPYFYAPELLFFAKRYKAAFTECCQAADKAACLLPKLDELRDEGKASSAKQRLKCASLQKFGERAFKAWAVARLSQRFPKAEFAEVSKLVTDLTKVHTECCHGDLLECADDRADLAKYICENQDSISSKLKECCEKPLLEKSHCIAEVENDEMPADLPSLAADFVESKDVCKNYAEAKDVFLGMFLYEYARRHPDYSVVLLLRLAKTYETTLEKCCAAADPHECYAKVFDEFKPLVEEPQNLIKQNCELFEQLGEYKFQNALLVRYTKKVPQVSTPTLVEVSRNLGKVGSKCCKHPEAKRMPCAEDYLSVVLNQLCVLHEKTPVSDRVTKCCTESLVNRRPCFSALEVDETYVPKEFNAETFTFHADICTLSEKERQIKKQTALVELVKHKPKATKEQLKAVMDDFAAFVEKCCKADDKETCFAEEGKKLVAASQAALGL

Row | Activity [1] [%] | EC50 [2] [nM] | SMILES
1 | 28.5 | 0.0056 | CC[C@H](C)[C@H](NC(=O)[C@H](Cc1ccccc1)NC(=O)[C@H](CCC(=O)O)NC(=O)[C@H](CCCCN)NC(=O)[C@H](C)NC(=O)[C@H](C)NC(=O)[C@H](CCC(N)=O)NC(=O)CNC(=O)[C@H](CCC(=O)O)NC(=O)[C@H](CC(C)C)NC(=O)[C@H](Cc1ccc(O)cc1)NC(=O)[C@H](CO)NC(=O)[C@H](CSC1CC(=O)N(CCC(=O)O)C1=O)NC(=O)[C@@H](NC(=O)[C@H](CC(=O)O)NC(=O)[C@H](CO)NC(=O)[C@@H](NC(=O)[C@H](Cc1ccccc1)NC(=O)[C@@H](NC(=O)CNC(=O)[C@H](CCC(=O)O)NC(=O)CNC(=O)[C@@H](N)Cc1cnc[nH]1)[C@@H](C)O)[C@@H](C)O)C(C)C)C(=O)N[C@@H](C)C(=O)N[C@@H](Cc1c[nH]c2ccccc12)C(=O)N[C@@H](CC(C)C)C(=O)N[C@H](C(=O)N[C@@H](CCCCN)C(=O)NCC(=O)N[C@@H](CCCNC(=N)N)C(N)=O)C(C)C (stereo partly drawn)
2 | 34.1 | 0.0093 | CC[C@H](C)[C@H](NC(=O)[C@H](Cc1ccccc1)NC(=O)[C@H](CCC(=O)O)NC(=O)[C@H](CCCCN)NC(=O)[C@H](C)NC(=O)[C@H](C)NC(=O)[C@H](CCC(N)=O)NC(=O)CNC(=O)[C@H](CCC(=O)O)NC(=O)[C@H](CC(C)C)NC(=O)[C@H](Cc1ccc(O)cc1)NC(=O)[C@H](CO)NC(=O)[C@H](CO)NC(=O)[C@@H](NC(=O)[C@H](CC(=O)O)NC(=O)[C@H](CO)NC(=O)[C@@H](NC(=O)[C@H](Cc1ccccc1)NC(=O)[C@@H](NC(=O)CNC(=O)[C@H](CCC(=O)O)NC(=O)CNC(=O)[C@@H](N)Cc1cnc[nH]1)[C@@H](C)O)[C@@H](C)O)C(C)C)C(=O)N[C@@H](C)C(=O)N[C@@H](Cc1c[nH]c2ccccc12)C(=O)N[C@@H](CC(C)C)C(=O)N[C@H](C(=O)N[C@@H](CCCCN)C(=O)NCC(=O)N[C@@H](CCCNC(=N)N)C(=O)N[C@@H](CSC1CC(=O)N(CCCCCC(=O)O)C1=O)C(N)=O)C(C)C (stereo partly drawn)
3 | 65.1 | 0.0263 | CC[C@H](C)[C@H](NC(=O)[C@H](Cc1ccccc1)NC(=O)[C@H](CCC(=O)O)NC(=O)[C@H](CCCCN)NC(=O)[C@H](C)NC(=O)[C@H](C)NC(=O)[C@H](CCC(N)=O)NC(=O)CNC(=O)[C@H](CCC(=O)O)NC(=O)[C@H](CC(C)C)NC(=O)[C@H](Cc1ccc(O)cc1)NC(=O)[C@H](CO)NC(=O)[C@H](CSC1CC(=O)N(CCCCCCCCCCCC(=O)O)C1=O)NC(=O)[C@@H](NC(=O)[C@H](CC(=O)O)NC(=O)[C@H](CO)NC(=O)[C@@H](NC(=O)[C@H](Cc1ccccc1)NC(=O)[C@@H](NC(=O)CNC(=O)[C@H](CCC(=O)O)NC(=O)CNC(=O)[C@@H](N)Cc1cnc[nH]1)[C@@H](C)O)[C@@H](C)O)C(C)C)C(=O)N[C@@H](C)C(=O)N[C@@H](Cc1c[nH]c2ccccc12)C(=O)N[C@@H](CC(C)C)C(=O)N[C@H](C(=O)N[C@@H](CCCCN)C(=O)NCC(=O)N[C@@H](CCCNC(=N)N)C(N)=O)C(C)C (stereo partly drawn)
4 | 37.4 | 0.0143 | CC[C@H](C)[C@H](NC(=O)[C@H](Cc1ccccc1)NC(=O)[C@H](CCC(=O)O)NC(=O)[C@H](CCCCN)NC(=O)[C@H](C)NC(=O)[C@H](C)NC(=O)[C@H](CCC(N)=O)NC(=O)CNC(=O)[C@H](CCC(=O)O)NC(=O)[C@H](CC(C)C)NC(=O)[C@H](Cc1ccc(O)cc1)NC(=O)[C@H](CO)NC(=O)[C@H](CSC1CC(=O)N(CCCCCC(=O)O)C1=O)NC(=O)[C@@H](NC(=O)[C@H](CC(=O)O)NC(=O)[C@H](CO)NC(=O)[C@@H](NC(=O)[C@H](Cc1ccccc1)NC(=O)[C@@H](NC(=O)CNC(=O)[C@H](CCC(=O)O)NC(=O)CNC(=O)[C@@H](N)Cc1cnc[nH]1)[C@@H](C)O)[C@@H](C)O)C(C)C)C(=O)N[C@@H](C)C(=O)N[C@@H](Cc1c[nH]c2ccccc12)C(=O)N[C@@H](CC(C)C)C(=O)N[C@H](C(=O)N[C@@H](CCCCN)C(=O)NCC(=O)N[C@@H](CCCNC(=N)N)C(N)=O)C(C)C (stereo partly drawn)
